Drawing on ChEMBL document CHEMBL3425405, “Discovery of Small Molecules for Up-Regulating the Translation of Antiamyloidogenic Secretase, a Disintegrin and Metalloproteinase 10 (ADAM10), by Binding to the G-Quadruplex-Forming Sequence in the 5' Untranslated Region (UTR) of Its mRNA” (J Med Chem, 2015), this text covers Activity, IC50 and Drug uptake for one molecule.

Active and inactive are the calls of the source. The calls are words filed in the database; no cut-off is given here.

Series [1] deals with HeLa. The experiment in a line: Binding affinity to ADAM10 A10-RNA QGRS (unknown origin) transfected in human HeLa cells assessed as increase in ADAM10 translation efficiency at 2 uM after 24 hrs by Renilla/firefly dual luciferase reporter assay. The format is cell-based. In outline:
(§1)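 HeLa cells transfected with 0.8 μg A10-Wt, A10-Mut or A10-Del plasmid (G-quadruplex motif upstream of Renilla in psiCHECK-2). Screening: 24 h at a single 2 μM concentration. Follow-up: plasmid for 12 h, then 0, 0.5, 1 or 2.5 μM for 24 h. Renilla normalized to firefly, relative to untreated control; mean ± SD of three independent measurements.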
For orientation: A reporter such as luciferase makes a cellular process visible.

A short description of series [2]: Toxicity against human HeLa cells assessed as reduction in cell viability after 24 hrs by MTT assay. It is filed as cell-based. For orientation: Tetrazolium assays rely on reduction of a dye to a coloured formazan, in cell work by metabolically active cells.
The subject of series [3] is HeLa. As to the kind of experiment: Toxicity against human HeLa cells assessed as effect on cell number at 0.5 to 2.5 uM after 24 hrs. The format is cell-based. The essentials: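 HeLa cells inspected for cell number and morphology before the luciferase read-out, after reporter-plasmid transfection and 24 h exposure to 0, 0.5, 1 or 2.5 μM compound.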
Series [4] deals with HeLa. The experiment in a line: Binding affinity to ADAM10 A10-RNA QGRS (unknown origin) transfected in human HeLa cells assessed as increase in ADAM10 translation efficiency at 1 uM after 24 hrs by Renilla/firefly dual luciferase reporter assay. The format is cell-based. In outline: as §1
Series [5] has as its system HeLa. As to the kind of experiment: Binding affinity to ADAM10 A10-mutant RNA QGRS (unknown origin) transfected in human HeLa cells assessed as increase in ADAM10 translation efficiency at 0.5 to 2.5 uM after 24 hrs by Renilla/firefly dual luciferase reporter assay. It is filed as cell-based. The essentials:
as §1

In series [6] the test system is HeLa. The experiment in a line: Binding affinity to VEGF RNA QGRS (unknown origin) transfected in human HeLa cells assessed as increase in ADAM10 translation efficiency at 2.5 uM after 24 hrs by Renilla/firefly dual luciferase reporter assay. It is filed as cell-based. The essentials:
(§2)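 HeLa cells carrying luciferase reporter plasmids with the N-Ras, Bcl-2 or VEGF 5′-UTR quadruplex (or its mutant) treated with compound up to 2.5 μM for 24 h. Renilla/firefly luciferase activity then measured.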

The test system of series [7] is HeLa. As to the kind of experiment: Binding affinity to ADAM10 5'-UTR RNA QGRS (unknown origin) transfected in human HeLa cells assessed as increase in luciferase mRNA expression at 0.5 to 2.5 uM after 24 hrs by RT-PCR method. It is filed as cell-based.
Series [8] concerns HeLa. The experiment in a line: Binding affinity to Bcl-2 RNA QGRS (unknown origin) transfected in human HeLa cells assessed as increase in ADAM10 translation efficiency at 2.5 uM after 24 hrs by Renilla/firefly dual luciferase reporter assay. The format is cell-based. The essentials:
as §2

The subject of series [9] is HeLa. The experiment in a line: Binding affinity to ADAM10 5'-UTR mutant RNA QGRS (unknown origin) transfected in human HeLa cells assessed as increase in ADAM10 translation efficiency at 2.5 uM after 24 hrs by Renilla/firefly dual luciferase reporter assay. The format is cell-based. The essentials:
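HeLa cells transfected with 0.8 μg 5′UTR-Wt or 5′UTR-Mut dual-luciferase plasmid. After 12 h, incubated 24 h with 0, 0.5, 1 or 2.5 μM compound. Renilla luciferase normalized to firefly and expressed relative to the ligand-free control; mean ± SD of three independent experiments, each in triplicate.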

Series [10] relates to HEK-APP. As to the kind of experiment: Binding affinity to ADAM10 A10-RNA QGRS (unknown origin) transfected in HEK-APP cells assessed as increase in ADAM10 protein expression at 0.75 uM after 48 hrs by Western blotting method. It is filed as cell-based. In outline: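 HEK-APP cells (DMEM, 10% FBS, 2 mM glutamine, 0.2 mg/mL G418) treated with 0, 0.5, 0.75, 1 or 1.5 μM compound for 48 h. Lysates in Tris/NaCl/EDTA/1% Triton buffer immunoblotted for ADAM10, APP and β-actin; conditioned medium blotted for sAPPα. Signal by densitometry, normalized to β-actin, relative to blank control; mean ± SD, three independent experiments.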

The subject of series [11] is HEK-APP. The experiment in a line: Binding affinity to ADAM10 A10-RNA QGRS (unknown origin) transfected in HEK-APP cells assessed as change in ADAM10 mRNA expression at 0.5 to 1.5 uM after 48 hrs by RT-PCR method. It is filed as cell-based. The essentials: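 HEK-APP cells cultured 48 h with 0, 0.5, 0.75, 1 or 1.5 μM compound. Total RNA isolated and ADAM10 mRNA measured by RT-PCR, normalized to β-actin.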

Series [12] in a line: Drug accumulation in cytoplasm of APP expressing HEK cells at 2 uM after 2 hrs by confocal microscopy. The format is ADME, cell-based. As to conditions: human, hek293, 2 h.
Series [13] concerns the target T1, Disintegrin and metalloproteinase domain-containing protein 10 (Homo sapiens) (UniProt O14672).
T1 sequence (whole entry): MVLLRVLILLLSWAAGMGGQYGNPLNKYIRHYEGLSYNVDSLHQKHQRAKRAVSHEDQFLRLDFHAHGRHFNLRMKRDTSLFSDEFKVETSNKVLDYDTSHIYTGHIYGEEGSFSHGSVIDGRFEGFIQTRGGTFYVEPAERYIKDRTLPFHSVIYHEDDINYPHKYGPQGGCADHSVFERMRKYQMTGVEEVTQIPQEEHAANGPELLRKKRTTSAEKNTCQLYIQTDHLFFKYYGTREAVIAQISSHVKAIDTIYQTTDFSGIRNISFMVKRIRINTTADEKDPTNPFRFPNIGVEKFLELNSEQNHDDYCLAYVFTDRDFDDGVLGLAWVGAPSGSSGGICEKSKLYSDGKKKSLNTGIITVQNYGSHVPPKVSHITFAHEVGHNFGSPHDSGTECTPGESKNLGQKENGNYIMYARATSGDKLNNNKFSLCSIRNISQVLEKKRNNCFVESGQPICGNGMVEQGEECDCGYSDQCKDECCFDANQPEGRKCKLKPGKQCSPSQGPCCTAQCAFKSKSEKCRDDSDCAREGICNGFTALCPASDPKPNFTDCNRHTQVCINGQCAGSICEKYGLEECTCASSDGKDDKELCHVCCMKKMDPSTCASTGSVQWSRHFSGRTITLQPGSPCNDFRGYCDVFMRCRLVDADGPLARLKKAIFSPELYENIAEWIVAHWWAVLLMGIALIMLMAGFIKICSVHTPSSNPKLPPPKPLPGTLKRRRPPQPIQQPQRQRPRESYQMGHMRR
As to the kind of experiment: Activation of human recombinant ADAM10 assessed as increase in enzyme activity at 0.25 to 4 uM pre-incubated for 20 mins before fluorogenic alpha-secretase substrate addition and measured 1 hr post substrate addition by monochromator-based multimode microplate reader based method. The essentials: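 Recombinant human ADAM10 (50 ng total protein per sample) preincubated 20 min with 0, 0.25, 0.5, 1, 2, 4 μM compound. Then 2× reaction buffer added (50 μM Tris, 4 μM ZnCl2, 0.01% Brij-35, pH 9.0) with 20 μM fluorogenic α-secretase substrate. Incubated 1 h at 37 °C in the dark; fluorescence read at ex 340/em 490 nm.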

Series [14] deals with HEK293. The experiment in a line: Reduction in Abeta40 protein production in APP expressing HEK cells at 1.5 uM after 48 hrs by ELISA method. Also on record: scale not given: the % may be the effect or the level left. It is filed as functional, Homo sapiens. In outline: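 HEK-APP cells treated 48 h with increasing compound concentrations (0.75, 1, 1.5 μM). Secreted Aβ40 in equal amounts of conditioned medium quantified by sandwich ELISA. Values expressed relative to blank control; mean ± SD of three independent experiments.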
Background: An ELISA detects its analyte on a solid surface through an enzyme-linked reagent.

`CCn1c2ccccc2c2cc(/C=C/c3cc(N4CCN(C)CC4)c4ccccc4[n+]3C)ccc21.[I-]`: the Activity in [1] is 138%; in series [3], “Non-toxic”; in series [4], 46.9%; in series [8], 20%; in [10], 55.1%; in [14] it was 40.8%. Moreover, in [2], the IC50 (usually the midpoint of a concentration-inhibition curve) at 24 h was determined as 20.9 µM. Besides, the outcome in series [5], in [6], in [7], in [9] and in series [11] was inactive. Besides, the Drug uptake result in series [12] is “Active”. Besides, the outcome in series [13] was Active.
